Laboratory results from ChEMBL document CHEMBL1145269, “Synthesis and evaluation of urea-based indazoles as melanin-concentrating hormone receptor 1 antagonists for the treatment of obesity” (Bioorg Med Chem Lett, 2005).

Key:
[1] = Maximum plasma compound (10 mg/kg, p.o.) concentration in diet-induced obese mice; assay type: ADME, organism-based; design: dose 10 mg/kg, route oral; details: mouse, po
[2] = target: Melanin-concentrating hormone receptor (Homo sapiens, UniProt Q969V1+Q99705); assay: Inhibition of Melanin-concentrating hormone (MCH) mediated [Ca2+] release in IMR-32 cells; assay type: functional, cell-based
[3] = target: Melanin-concentrating hormone receptor 1 (Homo sapiens) (UniProt Q99705); assay: Inhibitory concentration against Melanin-concentrating hormone receptor 1 in human IMR-32 cells
[4] = Area under curve in diet-induced obese mice plasma at 10 mg/kg (p.o.) concentration; assay type: ADME, organism-based; design: dose 10 mg/kg, route oral; details: mouse, in vivo, po
[5] = Area under curve in diet-induced obese mice brain at 10 mg/kg (p.o.) concentration; assay type: ADME, organism-based; design: dose 10 mg/kg, route oral; details: mouse, in vivo, po
[6] = Area under curve in diet-induced obese mice brain at 10 mg/kg (p.o.) concentration; n=3; assay type: ADME, organism-based; design: dose 10 mg/kg, route oral; details: mouse, in vivo, po
[7] = target: Melanin-concentrating hormone receptor 1 (Homo sapiens) (UniProt Q99705); assay: Inhibitory concentration against human Melanin-concentrating hormone receptor 1 expressed in IMR-32 cells using [125I]MCH
[8] = Area under curve in diet-induced obese mice plasma at 10 mg/kg (p.o.) concentration; n=3; assay type: ADME, organism-based; design: dose 10 mg/kg, route oral; details: mouse, in vivo, po
[9] = Maximum brain compound (10mg/kg, p.o.) concentration in diet-induced obese mice; assay type: ADME, organism-based; design: dose 10 mg/kg, route oral; details: mouse, po
Mus musculus [10] = assay: Mean cumulative food intake of mice on day 11 after treatment with compound at 30 mg/kg; n=12; assay type: functional
How it was run: (§1)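 Chronic study in DIO mice fed a 60 kcal % fat diet ad libitum, dosed by oral gavage bid for 14 days at 30 or 100 mg/kg in 1% Tween 80/water (4 mL/kg). Food weighed on the first day and periodically thereafter. Cumulative intake reported on days 1, 5, 7, 11 and 14; mean ± SEM, n = 12.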

Mus musculus [11] = assay: Body weight of the mice after treatment with the compound (100 mg/kg, p.o.) on day 0 (Vehicle=45.0 1 0.7); assay type: functional
Mus musculus [12] = assay: Mean cumulative food intake of mice on day 14 after treatment with compound at 100 mg/kg; n=12; assay type: functional; how it was run: as §1
Mus musculus [13] = assay: Mean cumulative food intake of mice on day 7 after treatment with compound at 30 mg/kg; n=12; assay type: functional; how it was run: as §1
Mus musculus [14] = assay: Body weight of the mice after treatment with the compound (30 mg/kg, p.o.) on day 14 (Vehicle=46.9 1 0.8); assay type: functional
Mus musculus [15] = assay: Body weight of the mice after treatment with the compound (30 mg/kg, p.o.) on day 0 (Vehicle=45.0 1 0.7); assay type: functional
Mus musculus [16] = assay: Mean cumulative food intake of mice on day 1 after treatment with compound at 100 mg/kg; n=12; assay type: functional; how it was run: as §1
Mus musculus [17] = assay: Mean cumulative food intake of mice on day 11 after treatment with compound at 100 mg/kg; n=12; assay type: functional; how it was run: as §1
Mus musculus [18] = assay: Mean cumulative food intake of mice on day 5 after treatment with compound at 30 mg/kg; n=12; assay type: functional; how it was run: as §1
Mus musculus [19] = assay: Mean cumulative food intake of mice on day 1 after treatment with compound at 30 mg/kg; n=12; assay type: functional; how it was run: as §1
Mus musculus [20] = assay: Percent change of mice body weight after treatment with the compound (30 mg/kg, p.o.) to that of vehicle; assay type: functional
Mus musculus [21] = assay: Mean cumulative food intake of mice on day 7 after treatment with compound at 100 mg/kg; n=12; assay type: functional; how it was run: as §1
Mus musculus [22] = assay: Percent change of mice body weight after treatment with the compound (100 mg/kg, p.o.) to that of vehicle; assay type: functional
Mus musculus [23] = assay: Body weight of the mice after treatment with the compound (100 mg/kg, p.o.) on day 14 (Vehicle=46.9 1 0.8); assay type: functional
Mus musculus [24] = assay: Compound (100 mg/kg, bid) tested for reduction of fat mass in mice (vehicle=22.1); assay type: functional
Mus musculus [25] = assay: Mean cumulative food intake of mice on day 14 after treatment with compound at 30 mg/kg; n=12; assay type: functional; how it was run: as §1
Mus musculus [26] = assay: Mean cumulative food intake of mice on day 5 after treatment with compound at 100 mg/kg; n=12; assay type: functional; how it was run: as §1
Mus musculus [27] = assay: Body weight of the mice after treatment with the compound (10 mg/kg, p.o.) on day 14 (Vehicle=46.9 1 0.8); n=12; assay type: functional
Mus musculus [28] = assay: Percent change of mice body weight after treatment with the compound (10 mg/kg, p.o.) to that of vehicle; n=12; assay type: functional
Mus musculus [29] = assay: Mean cumulative food intake of mice on day 1 after treatment with compound at 10 mg/kg; n=12; assay type: functional
How it was run: (§2)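 DIO mice, kept on a high-fat diet (60 kcal % fat, 5.2 kcal/g) for about 16 weeks with ad libitum feeding. Given 10 mg/kg po by gavage qd for 14 days in 1% Tween 80/water at 4 mL/kg, alongside vehicle. Food weighed on the first day and periodically thereafter; cumulative intake reported at days 1, 5, 7, 11 and 14. Mean ± SEM, n = 12.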

Mus musculus [30] = assay: Body weight of the mice after treatment with the compound (10 mg/kg, p.o.) on day 0 (Vehicle=45.0 1 0.7); n=12; assay type: functional
Mus musculus [31] = assay: Mean cumulative food intake of mice on day 14 after treatment with compound at 10 mg/kg; n=12; assay type: functional; how it was run: as §2
Mus musculus [32] = assay: Mean cumulative food intake of mice on day 5 after treatment with compound at 10 mg/kg; n=12; assay type: functional; how it was run: as §2
Mus musculus [33] = assay: Mean cumulative food intake of mice on day 7 after treatment with compound at 10 mg/kg; n=12; assay type: functional; how it was run: as §2
Mus musculus [34] = assay: Mean cumulative food intake of mice on day 11 after treatment with compound at 10 mg/kg; n=12; assay type: functional; how it was run: as §2

O=C(Cc1ccc(OCc2ccccc2)cc1)Nc1ccc2cnn(CCN3CCCC3)c2c1
Cmax [1]: 596 ng/mL
IC50 [2]: 11 nM
IC50 [3]: 1.4 nM
AUC [4]: 2.12 µg/h/mL
AUC [5]: 1.33 µg·h/g

O=C(CNCc1ccc(Oc2ccccc2)cc1)Nc1ccc2ccn(CCN3CCCC3)c2c1
IC50 [2]: 1810 nM
IC50 [3]: 299 nM
AUC [4]: 1.16 µg/h/mL
AUC [5]: 0.674 µg·h/g

O=C(NCCc1ccc(Oc2ccccc2)cc1)Nc1ccc2cnn(CCN3CCCC3)c2c1
AUC [6]: 0 µg/h/g
Cmax [1]: 86 ng/mL
IC50 [2]: 178 nM
IC50 [7]: 34.3 nM
AUC [8]: 0.335 µg/h/g

O=C(Nc1ccc(Oc2ccccc2)cc1)Nc1ccc2c(cnn2CCN2CCC(O)CC2)c1
IC50 [2]: > 10000 nM
IC50 [7]: 6130 nM

O=c1n(-c2ccc(Oc3ccccc3)cc2)ccn1-c1ccc2c(cnn2CCN2CCCC2)c1
AUC [6]: 1.71 µg/h/g
Cmax [1]: 543 ng/mL
IC50 [2]: 654 nM
IC50 [7]: 5.9 nM
AUC [8]: 1.35 µg/h/mL
Cmax [9]: 183 ng/g

COC[C@@H]1CCCN1CCCn1ncc2cc(NC(=O)Nc3ccc(Oc4ccccc4)cc3)ccc21
IC50 [2]: 1177 nM
IC50 [7]: 82.9 nM

O=C(Nc1ccc(Oc2ccccc2)cc1)Nc1ccc2c(cnn2CCN2CCC(F)(F)C2)c1
IC50 [2]: > 10000 nM
IC50 [7]: 305 nM

CC(C)CNCCn1ncc2cc(NC(=O)Nc3ccc(Oc4ccccc4)cc3)ccc21
IC50 [2]: 751 nM
IC50 [7]: 1.8 nM

O=C(NCCc1ccc(Oc2ccccc2)cc1)Nc1ccc2c(cnn2CCN2CCCC2)c1
IC50 [2]: > 10000 nM
IC50 [7]: 545 nM

O=C(Nc1ccc(Oc2ccccc2)cc1)Nc1ccc2c(cnn2CCNC2CCCC2)c1
IC50 [2]: 147 nM
IC50 [7]: 2.4 nM

O=C(NCc1ccc(Oc2ccccc2)cc1)Nc1ccc2c(cnn2CCN2CCCC2)c1
IC50 [2]: > 10000 nM
IC50 [7]: 508 nM

O=C(NCc1ccc(Oc2ccccc2)cc1)Nc1ccc2cnn(CCN3CCCC3)c2c1
IC50 [2]: 626 nM
IC50 [7]: 78.5 nM

NC(=O)C1CCN(CCn2ncc3cc(NC(=O)Nc4ccc(Oc5ccccc5)cc4)ccc32)CC1
IC50 [2]: 171 nM
IC50 [7]: 134 nM

NC(=O)C1CCN(CCCn2ncc3cc(NC(=O)Nc4ccc(Oc5ccccc5)cc4)ccc32)CC1
IC50 [2]: 2880 nM
IC50 [7]: 40.6 nM

COC[C@@H]1CCCN1CCn1ncc2cc(NC(=O)Nc3ccc(Oc4ccccc4)cc3)ccc21
IC50 [2]: 516 nM
IC50 [7]: 38.7 nM

O=C(Nc1ccc2cnn(CCN3CCCC3)c2c1)NC1CCN(Cc2ccccc2)CC1
IC50 [2]: > 10000 nM
IC50 [7]: 4510 nM

O=C(Nc1ccc(OCc2ccccc2)cc1)Nc1ccc2c(cnn2CCN2CCCC2)c1
IC50 [2]: > 10000 nM
IC50 [7]: 41.3 nM

O=C(Nc1ccc(Oc2ccccc2)cc1)Nc1ccc2cnn(CCN3CCCC3)c2c1
IC50 [2]: > 10000 nM
IC50 [7]: 581 nM

O=C(Nc1ccc(OCc2ccccc2)cc1)Nc1ccc2cnn(CCN3CCCC3)c2c1
IC50 [2]: 7140 nM
IC50 [7]: 113 nM

O=C(Nc1ccc(Oc2ccccc2)cc1)Nc1cccc2c1cnn2CCN1CCCC1
IC50 [2]: > 10000 nM
IC50 [7]: 1850 nM

O=C(Nc1ccc(Oc2ccccc2)cc1)Nc1ccc2c(cnn2CCCN2CCC(O)CC2)c1
IC50 [2]: 894 nM
IC50 [7]: 91.5 nM

O=C1N(c2ccc(Oc3ccccc3)cc2)CCN1c1ccc2c(cnn2CCN2CCCC2)c1
IC50 [2]: 1120 nM
IC50 [7]: 19.8 nM

O=C(Nc1ccc(OCc2ccccc2)cc1)Nc1cccc2c1cnn2CCN1CCCC1
IC50 [2]: > 10000 nM
IC50 [7]: 1050 nM

O=C(Nc1ccc(Oc2ccccc2)cc1)Nc1ccc2c(cnn2CCN2CCCC2)c1
AUC [6]: 1.43 µg/h/g
Activity (Mus musculus [10]): 32.4
Body weight (Mus musculus [11]): 42.5 g
Cmax [1]: 246 ng/mL
Activity (Mus musculus [12]): 29.4
Activity (Mus musculus [13]): 20.1
Body weight (Mus musculus [14]): 42.3 g
Body weight (Mus musculus [15]): 42.3 g
Activity (Mus musculus [16]): 2.17
Activity (Mus musculus [17]): 23.6
Activity (Mus musculus [18]): 11.2
Activity (Mus musculus [19]): 3
Change in body weight (Mus musculus [20]): -3.41%
Activity (Mus musculus [21]): 13.6
Change in body weight (Mus musculus [22]): -17.1%
Body weight (Mus musculus [23]): 36.3 g
AUC [8]: 5.35 µg/h/g
Activity (Mus musculus [24]): 16.6 g
Cmax [9]: 260 ng/g
Activity (Mus musculus [25]): 39.8
Activity (Mus musculus [26]): 7.86

CCN[C@@H](C)Cc1cccc(C(F)(F)F)c1 [DEXFENFLURAMINE]
Body weight (Mus musculus [27]): 39.8 g
Change in body weight (Mus musculus [28]): 9.12%
Activity (Mus musculus [29]): 0.89
Body weight (Mus musculus [30]): 42.7 g
Activity (Mus musculus [31]): 39.9
Activity (Mus musculus [32]): 8.44
Activity (Mus musculus [33]): 17.8
Activity (Mus musculus [34]): 31.1
